# What was measured:
# [1] = target: T1, Intercellular adhesion molecule (ICAM-1), Integrin alpha-L/beta-2 (Homo sapiens, UniProt P05107+P20701); experiment: In vitro inhibition of recombinant ICAM-1 binding to purified immobilized LFA-1 using cell-free assay; assay type: functional
# Mus musculus [2] = experiment: Anti-inflammatory activity against murine model of allergic contact dermatitis (mACD) after single oral administration (1 mg/kg) (in vivo); assay type: functional
# Procedure, shortened: (§1)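 Oxazolone-sensitized mice, eight per group, challenged with 10 µL of 2.0% oxazolone on the inner surface of the right ear; unchallenged left ear served as control. Single oral dose of compound given 2 h after challenge. Ear weight difference at 24 h used as swelling measure. Result is % inhibition versus vehicle controls, mean ± SEM, ANOVA/Dunnett or H/U-test.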
# [3] = target: T1, Intercellular adhesion molecule (ICAM-1), Integrin alpha-L/beta-2; experiment: Inhibition of HUT78 cell adhesion to immobilized ICAM-1 protein; assay type: functional, cell-based
# [4] = Intrinsic clearance in human liver microsomes was determined; assay type: ADME, Microsome; conditions: read-out: Clearance
# Procedure, shortened: (§2)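 Pooled liver microsomes at 0.15 mg/mL protein, compound at 1 µM, in 100 mM phosphate buffer pH 7.4 with 5 mM MgCl2, 1 mM EDTA, 0.35 mg/mL albumin and alamethicin, at 37°C. Started with final 4 mM UDPGA plus 1 mM NADPH and stopped at 5 and 20 min with ACN containing 0.02% FA. Single incubations, clearance in µL/min/mg.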
# [5] = Intrinsic clearance in rat liver microsomes was determined; assay type: ADME, Microsome; conditions: read-out: Clearance; procedure, shortened: as §2
# Mus musculus [6] = experiment: Anti-inflammatory activity against murine model of allergic contact dermatitis (mACD) after single oral administration (0.1 mg/kg) (in vivo); assay type: functional; procedure, shortened: as §1
# T1 sequence (P20701 whole entry): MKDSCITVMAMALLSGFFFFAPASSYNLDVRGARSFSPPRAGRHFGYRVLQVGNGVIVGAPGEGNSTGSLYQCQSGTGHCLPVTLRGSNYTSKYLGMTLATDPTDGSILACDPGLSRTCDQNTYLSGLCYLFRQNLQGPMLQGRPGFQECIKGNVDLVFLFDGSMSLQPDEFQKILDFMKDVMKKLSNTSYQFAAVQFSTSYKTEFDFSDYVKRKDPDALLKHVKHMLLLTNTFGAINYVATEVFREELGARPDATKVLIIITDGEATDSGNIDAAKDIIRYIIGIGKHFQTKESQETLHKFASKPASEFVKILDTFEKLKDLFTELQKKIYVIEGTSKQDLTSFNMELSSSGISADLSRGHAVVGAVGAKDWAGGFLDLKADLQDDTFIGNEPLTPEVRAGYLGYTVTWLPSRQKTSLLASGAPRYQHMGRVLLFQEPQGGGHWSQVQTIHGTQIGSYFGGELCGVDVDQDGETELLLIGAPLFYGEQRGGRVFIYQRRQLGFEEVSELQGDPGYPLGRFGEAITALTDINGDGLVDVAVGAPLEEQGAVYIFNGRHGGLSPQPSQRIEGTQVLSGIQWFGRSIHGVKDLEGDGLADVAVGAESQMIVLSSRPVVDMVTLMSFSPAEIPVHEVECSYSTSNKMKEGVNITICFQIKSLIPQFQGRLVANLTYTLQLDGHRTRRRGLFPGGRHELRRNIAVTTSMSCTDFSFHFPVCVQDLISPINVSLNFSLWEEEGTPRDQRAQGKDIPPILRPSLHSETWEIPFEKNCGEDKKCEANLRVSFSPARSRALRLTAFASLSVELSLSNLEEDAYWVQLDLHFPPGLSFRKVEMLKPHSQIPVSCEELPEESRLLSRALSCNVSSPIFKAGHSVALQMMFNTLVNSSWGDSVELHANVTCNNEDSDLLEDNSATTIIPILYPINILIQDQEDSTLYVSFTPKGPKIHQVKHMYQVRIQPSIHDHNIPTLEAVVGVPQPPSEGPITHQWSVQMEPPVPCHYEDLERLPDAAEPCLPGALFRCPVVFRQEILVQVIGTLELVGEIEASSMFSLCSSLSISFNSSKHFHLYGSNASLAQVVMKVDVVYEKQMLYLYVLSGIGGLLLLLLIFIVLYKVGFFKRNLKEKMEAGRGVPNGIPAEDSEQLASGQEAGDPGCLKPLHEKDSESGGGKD
# T1 sequence (P05362 whole entry, further chain): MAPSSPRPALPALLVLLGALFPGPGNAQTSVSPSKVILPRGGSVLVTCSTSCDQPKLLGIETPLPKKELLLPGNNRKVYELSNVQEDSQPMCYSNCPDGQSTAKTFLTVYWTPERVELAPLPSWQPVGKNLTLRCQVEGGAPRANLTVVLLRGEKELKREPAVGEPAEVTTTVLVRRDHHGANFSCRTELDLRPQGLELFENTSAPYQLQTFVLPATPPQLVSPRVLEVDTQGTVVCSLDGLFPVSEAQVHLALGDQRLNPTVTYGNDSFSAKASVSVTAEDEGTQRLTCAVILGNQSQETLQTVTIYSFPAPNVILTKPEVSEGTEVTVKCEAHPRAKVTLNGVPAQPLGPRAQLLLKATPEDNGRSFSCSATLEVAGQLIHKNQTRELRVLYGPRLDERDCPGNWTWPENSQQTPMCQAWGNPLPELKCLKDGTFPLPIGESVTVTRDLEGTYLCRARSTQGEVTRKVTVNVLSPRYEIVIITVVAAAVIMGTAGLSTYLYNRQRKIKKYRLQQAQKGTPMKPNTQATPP
# T1 sequence (P05107 whole entry): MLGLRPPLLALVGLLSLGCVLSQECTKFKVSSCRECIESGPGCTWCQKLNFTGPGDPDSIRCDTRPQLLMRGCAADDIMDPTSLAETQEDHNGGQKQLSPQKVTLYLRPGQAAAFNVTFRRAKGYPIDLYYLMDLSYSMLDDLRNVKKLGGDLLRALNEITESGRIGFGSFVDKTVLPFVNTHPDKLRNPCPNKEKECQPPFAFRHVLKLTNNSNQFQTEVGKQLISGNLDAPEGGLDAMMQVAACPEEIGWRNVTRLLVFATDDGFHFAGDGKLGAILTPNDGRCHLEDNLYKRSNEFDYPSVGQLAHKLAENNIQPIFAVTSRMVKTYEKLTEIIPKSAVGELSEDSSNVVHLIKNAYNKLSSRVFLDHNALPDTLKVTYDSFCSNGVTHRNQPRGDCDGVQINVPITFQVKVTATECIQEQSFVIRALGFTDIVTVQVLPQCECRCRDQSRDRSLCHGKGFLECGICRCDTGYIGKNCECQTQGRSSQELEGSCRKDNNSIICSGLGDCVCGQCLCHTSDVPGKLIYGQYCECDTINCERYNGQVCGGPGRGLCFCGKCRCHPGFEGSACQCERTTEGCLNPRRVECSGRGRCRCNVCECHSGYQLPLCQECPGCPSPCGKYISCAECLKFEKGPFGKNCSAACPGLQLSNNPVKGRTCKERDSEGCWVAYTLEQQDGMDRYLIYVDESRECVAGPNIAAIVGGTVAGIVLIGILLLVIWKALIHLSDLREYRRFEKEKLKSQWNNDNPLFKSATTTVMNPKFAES
SMILES,IC50 [1] [µM],Inhibition (Mus musculus [2]) [%],IC50 [3] [µM],microsomal CLint [4] [µL/min/mg],microsomal CLint [5] [µL/min/mg],Inhibition (Mus musculus [6]) [%]
CC[C@H](C)C(=O)O[C@H]1C[C@@H](C)C=C2C=C[C@H](C)[C@H](CC[C@@H]3C[C@H](CC(=O)NC)N(Cc4ccc(C(=O)O)cc4)C(=O)O3)[C@H]21,0.87,21,> 30,205,214,–
CC[C@H](C)C(=O)O[C@H]1C[C@@H](C)C=C2C=C[C@H](C)[C@H](CC[C@@H]3C[C@H](CC(=O)OC)N(CCc4ccc(O)c(OC)c4)C(=O)O3)[C@H]21,0.64,30,20.5,–,–,9
CC[C@H](C)C(=O)O[C@H]1C[C@@H](C)C=C2C=C[C@H](C)[C@H](CC[C@@H]3C[C@H](CC(=O)NC)N(Cc4ccc(C(C)(C)O)cc4)C(=O)O3)[C@H]21,1.5,26,–,> 500,> 500,9
CC[C@H](C)C(=O)O[C@H]1C[C@@H](C)C=C2C=C[C@H](C)[C@H](CC[C@@H]3C[C@H](CC(=O)NC)N(CCc4ccc(O)c(OC)c4)C(=O)O3)[C@H]21,0.8,43,9.5,> 500,> 500,29
CC[C@H](C)C(=O)O[C@H]1C[C@@H](C)C=C2C=C[C@H](C)[C@H](CC[C@@H]3C[C@H](CC(=O)OC)N(Cc4cccc(OC)c4)C(=O)O3)[C@H]21,0.68,23,4.5,–,–,–
CC[C@H](C)C(=O)O[C@H]1C[C@@H](C)C=C2C=C[C@H](C)[C@H](CC[C@@H]3C[C@H](CC(=O)NC)N(Cc4ccc5c(c4)OC(F)(F)O5)C(=O)O3)[C@H]21,1.15,19,5.59,> 500,207,–
CC[C@H](C)C(=O)O[C@H]1C[C@@H](C)C=C2C=C[C@H](C)[C@H](CC[C@@H]3C[C@H](CC(=O)OC)N(Cc4ccc5c(c4)OC(F)(F)O5)C(=O)O3)[C@H]21,> 30,-3,> 30,–,–,–
CC[C@H](C)C(=O)O[C@H]1C[C@@H](C)C=C2C=C[C@H](C)[C@H](CC[C@@H]3C[C@H](CC(=O)OC)N(Cc4ccc(O)c(OC)c4)C(=O)O3)[C@H]21,0.05,46,0.12,–,–,16
CC[C@H](C)C(=O)O[C@H]1C[C@@H](C)C=C2C=C[C@H](C)[C@H](CC[C@@H]3C[C@H](CC(=O)NC)N(Cc4ccc(C(=O)NC)cc4)C(=O)O3)[C@H]21,0.62,26,> 30,> 500,> 500,32
CC[C@H](C)C(=O)O[C@H]1C[C@@H](C)C=C2C=C[C@H](C)[C@H](CC[C@@H]3C[C@H](CC(=O)OC)N(Cc4ccc(C(=O)NC)cc4)C(=O)O3)[C@H]21,1.3,8,> 30,–,–,–
CC[C@H](C)C(=O)O[C@H]1C[C@@H](C)C=C2C=C[C@H](C)[C@H](CC[C@@H]3C[C@H](CC(=O)NC)N(Cc4ccc(O)c(OC)c4)C(=O)O3)[C@H]21,0.05,47,0.25,> 500,> 500,39
CC[C@H](C)C(=O)O[C@H]1C[C@@H](C)C=C2C=C[C@H](C)[C@H](CC[C@@H]3C[C@H](CC(=O)NC)N(Cc4ccc5c(c4)OCO5)C(=O)O3)[C@H]21,0.17,29,6.42,383,100,28
CC[C@H](C)C(=O)O[C@H]1C[C@@H](C)C=C2C=C[C@H](C)[C@H](CC[C@@H]3C[C@H](CC(=O)OC)N(Cc4ccc(C(C)(C)O)cc4)C(=O)O3)[C@H]21,3,33,7.69,–,–,12
CC[C@H](C)C(=O)O[C@H]1C[C@@H](C)C=C2C=C[C@H](C)[C@H](CC[C@@H]3C[C@H](CC(=O)OC)N(Cc4ccc5c(c4)OCO5)C(=O)O3)[C@H]21,1,42,2.59,–,–,32
CC[C@H](C)C(=O)O[C@H]1C[C@@H](C)C=C2C=C[C@H](C)[C@H](CC[C@@H]3C[C@H](CC(=O)NC)N(Cc4cccc(OC)c4)C(=O)O3)[C@H]21,0.27,21,6.5,55,123,–

# Reference: ChEMBL document CHEMBL1146728, “Statin-derived 1,3-oxazinan-2-ones as submicromolar inhibitors of LFA-1/ICAM-1 interaction: stabilization of the metabolically labile vanillyl side chain” (Bioorg Med Chem Lett, 2004)
